Assay results published in ChEMBL document CHEMBL2010769, “Synthesis and antiviral activity of 6-deoxycyclopropavir, a new prodrug of cyclopropavir” (Bioorg Med Chem, 2012).

Key:
Human betaherpesvirus 5 [1] = assay: Antiviral activity against HCMV Toledo infected in human thymus/liver tissue xenografted in SCID mouse assessed as mean log10 genome equivalents/animal at 20 mg/kg, po qd for 28 days measured on day 35 by RT-PCR analysis (reference value: 3.28 +/- 1.422); assay type: functional, strain Toledo
Human betaherpesvirus 5 [2] = assay: Antiviral activity against HCMV Toledo infected in human thymus/liver tissue xenografted in SCID mouse assessed as decrease in viral infection at 20 mg/kg, po qd for 28 days measured on day 35 by RT-PCR analysis (reference value: 67%); assay type: functional, strain Toledo; parameters: scale not given: the % may be the effect or the level left
Human betaherpesvirus 5 [3] = assay: Antiviral activity against HCMV Toledo infected in human thymus/liver tissue xenografted in SCID mouse assessed as mean log10 genome equivalents/animal at 20 mg/kg, po qd for 21 days by RT-PCR analysis (reference value: 3.82 +/- 1.24); assay type: functional, strain Toledo
Human betaherpesvirus 5 [4] = assay: Antiviral activity against HCMV Toledo infected in human thymus/liver tissue xenografted in SCID mouse assessed as decrease in viral infection at 20 mg/kg, po qd for 14 days by RT-PCR analysis (reference value: 92%); assay type: functional, strain Toledo; parameters: scale not given: the % may be the effect or the level left
Human betaherpesvirus 5 [5] = assay: Antiviral activity against HCMV Toledo infected in human thymus/liver tissue xenografted in SCID mouse assessed as mean log10 genome equivalents/animal at 20 mg/kg, po qd for 28 days by RT-PCR analysis (reference value: 3.73 +/- 0.784); assay type: functional, strain Toledo
Human betaherpesvirus 5 [6] = assay: Antiviral activity against HCMV Toledo infected in human thymus/liver tissue xenografted in SCID mouse assessed as decrease in viral infection at 20 mg/kg, po qd for 28 days by RT-PCR analysis (reference value: 92%); assay type: functional, strain Toledo; parameters: scale not given: the % may be the effect or the level left
Human betaherpesvirus 5 [7] = assay: Antiviral activity against HCMV Toledo infected in human thymus/liver tissue xenografted in SCID mouse assessed as decrease in viral infection at 20 mg/kg, po qd for 21 days by RT-PCR analysis (reference value: 92%); assay type: functional, strain Toledo; parameters: scale not given: the % may be the effect or the level left
Human betaherpesvirus 5 [8] = assay: Antiviral activity against HCMV Toledo infected in human thymus/liver tissue xenografted in SCID mouse assessed as mean log10 genome equivalents/animal at 20 mg/kg, po qd for 14 days by RT-PCR analysis (reference value: 3.50 +/- 0.878); assay type: functional, strain Toledo
Murid betaherpesvirus 1 [9] = assay: Antiviral activity against MCMV infected in BALB/c mouse assessed as decrease in virus-induced mean day of death at 16.7 mg/kg, po qd for 5 days administered 24 hrs after viral infection (reference value: 4.9 +/- 0.7 days); assay type: functional
Murid betaherpesvirus 1 [10] = assay: Antiviral activity against MCMV infected in BALB/c mouse assessed as decrease in virus-induced mean day of death at 5.6 mg/kg, po qd for 5 days administered 24 hrs after viral infection (reference value: 4.9 +/- 0.7 days); assay type: functional
Murid betaherpesvirus 1 [11] = assay: Antiviral activity against MCMV infected in BALB/c mouse assessed as decrease in virus-induced mortality at 5.6 mg/kg, po qd for 5 days administered 24 hrs after viral infection (reference value: 67%); assay type: functional; parameters: scale not given: the % may be the effect or the level left
Procedure, shortened: (§1)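 Female BALB/c mice (3 weeks, 15/group) were inoculated ip with MCMV Smith at about LD90. Oral dosing of 0.2 mL in 0.4% CMC ran once daily for 5 days, starting 24 or 48 h post-inoculation. Mice were observed daily for 21 days. Mortality was compared with CMC placebo by Fisher's exact test.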

Murid betaherpesvirus 1 [12] = assay: Antiviral activity against MCMV infected in BALB/c mouse assessed as decrease in virus-induced mortality at 5.6 mg/kg, po qd for 5 days administered 48 hrs after viral infection (reference value: 100%); assay type: functional; parameters: scale not given: the % may be the effect or the level left; procedure, shortened: as §1
Murid betaherpesvirus 1 [13] = assay: Antiviral activity against MCMV infected in BALB/c mouse assessed as decrease in virus-induced mortality at 16.7 mg/kg, po qd for 5 days administered 48 hrs after viral infection (reference value: 100%); assay type: functional; parameters: scale not given: the % may be the effect or the level left; procedure, shortened: as §1
Murid betaherpesvirus 1 [14] = assay: Antiviral activity against MCMV infected in BALB/c mouse assessed as decrease in virus-induced mean day of death at 50 mg/kg, po qd for 5 days administered 48 hrs after viral infection (reference value: 5.1 +/- 0.9 days); assay type: functional
Murid betaherpesvirus 1 [15] = assay: Antiviral activity against MCMV infected in BALB/c mouse assessed as decrease in virus-induced mortality at 50 mg/kg, po qd for 5 days administered 24 hrs after viral infection (reference value: 67%); assay type: functional; parameters: scale not given: the % may be the effect or the level left; procedure, shortened: as §1
Murid betaherpesvirus 1 [16] = assay: Antiviral activity against MCMV infected in BALB/c mouse assessed as decrease in virus-induced mean day of death at 5.6 mg/kg, po qd for 5 days administered 48 hrs after viral infection (reference value: 5.1 +/- 0.9 days); assay type: functional
Murid betaherpesvirus 1 [17] = assay: Antiviral activity against MCMV infected in BALB/c mouse assessed as decrease in virus-induced mortality at 16.7 mg/kg, po qd for 5 days administered 24 hrs after viral infection (reference value: 67%); assay type: functional; parameters: scale not given: the % may be the effect or the level left; procedure, shortened: as §1
Murid betaherpesvirus 1 [18] = assay: Antiviral activity against MCMV infected in BALB/c mouse assessed as decrease in virus-induced mean day of death at 50 mg/kg, po qd for 5 days administered 24 hrs after viral infection (reference value: 4.9 +/- 0.7 days); assay type: functional
Murid betaherpesvirus 1 [19] = assay: Antiviral activity against MCMV infected in BALB/c mouse assessed as decrease in virus-induced mean day of death at 16.7 mg/kg, po qd for 5 days administered 48 hrs after viral infection (reference value: 5.1 +/- 0.9 days); assay type: functional
Murid betaherpesvirus 1 [20] = assay: Antiviral activity against MCMV infected in BALB/c mouse assessed as decrease in virus-induced mortality at 50 mg/kg, po qd for 5 days administered 48 hrs after viral infection (reference value: 100%); assay type: functional; parameters: scale not given: the % may be the effect or the level left; procedure, shortened: as §1
Murid betaherpesvirus 1 [21] = assay: Antiviral activity against MCMV infected in SCID mouse assessed as log10 reduction in viral titer in lung at 10 mg/kg, po relative to control; assay type: functional
Murid betaherpesvirus 1 [22] = assay: Antiviral activity against MCMV infected in SCID mouse assessed as log10 reduction in viral titer in kidney at 10 mg/kg, po relative to control; assay type: functional
Murid betaherpesvirus 1 [23] = assay: Antiviral activity against MCMV infected in SCID mouse assessed as log10 reduction in viral titer in liver at 10 mg/kg, po relative to control; assay type: functional
Murid betaherpesvirus 1 [24] = assay: Antiviral activity against MCMV infected in SCID mouse assessed as log10 reduction in viral titer in spleen at 10 mg/kg, po relative to control; assay type: functional

## Nc1ccn(C[C@@H](CO)OCP(=O)(O)O)c(=O)n1.O.O [CIDOFOVIR]
Human betaherpesvirus 5 [1]
  Activity: 1.59
Human betaherpesvirus 5 [2]
  Activity: 0%
Human betaherpesvirus 5 [3]
  Activity: 2.83
Human betaherpesvirus 5 [4]
  Activity: 82%
Human betaherpesvirus 5 [5]
  Activity: 2.08
Human betaherpesvirus 5 [6]
  Activity: 50%
Human betaherpesvirus 5 [7]
  Activity: 100%
Human betaherpesvirus 5 [8]
  Activity: 2.47

## Nc1nc2c(ncn2COC(CO)CO)c(=O)[nH]1 [GANCICLOVIR]
Murid betaherpesvirus 1 [9]
  Activity: 6.3 days
Murid betaherpesvirus 1 [10]
  Activity: 6.8 days
Murid betaherpesvirus 1 [11]
  Activity: 87%
Murid betaherpesvirus 1 [12]
  Activity: 93%
Murid betaherpesvirus 1 [13]
  Activity: 53%
Murid betaherpesvirus 1 [14]
  Activity: 5.7 days
Murid betaherpesvirus 1 [15]
  Activity: 7%
Murid betaherpesvirus 1 [16]
  Activity: 6.4 days
Murid betaherpesvirus 1 [17]
  Activity: 20%
Murid betaherpesvirus 1 [18]
  Activity: 6 days
Murid betaherpesvirus 1 [19]
  Activity: 7.3 days
Murid betaherpesvirus 1 [20]
  Activity: 20%

## Nc1nc2c(ncn2/C=C2/CC2(CO)CO)c(=O)[nH]1 [FILOCICLOVIR]
Murid betaherpesvirus 1 [21]
  FC: 2
Murid betaherpesvirus 1 [22]
  FC: 2
Murid betaherpesvirus 1 [23]
  FC: 2
Murid betaherpesvirus 1 [24]
  FC: 2
